Measurements: article PMC2808126 (Molecular cancer therapeutics, 2009)
Read-outs that look alike come from different tables or passages of the source. Each block holds one compound with its values, some of them ahead of it.

Key:
22Rv1 cells [1] = assay: ATP viability assay; assay type: cell-based; settings: Homo sapiens; for IC50: 22Rv1, 72 h, read-out: approximate IC50, cell viability (taxanes)
Summary of the method: (§1)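 Lines kept in RPMI 1640 with 10% FBS, except LAPC-4 in Iscove's medium with 5% FBS. About 1,000 cells/well plated in 384-well plates in 1% serum. Test compound added next day at increasing concentrations. For 22Rv1, agents given alone or combined for 48 h, or taxanes for 72 h. Other lines treated 72 h. ATPlite luminescence read, replicate wells averaged, approximate IC50 estimated.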

PC3 cells = assay: ATP viability assay; assay type: cell-based; settings: Homo sapiens, PC-3, 72 h, read-out: approximate IC50, cell viability
Summary of the method: as §1

C4-2B cells [2] = assay: ATP viability assay; assay type: cell-based; settings: Homo sapiens, 72 h, read-out: approximate IC50, cell viability
Summary of the method: as §1

LNCaP cells = assay: ATP viability assay; assay type: cell-based; settings: Homo sapiens, 72 h, read-out: approximate IC50, cell viability
Summary of the method: as §1

DU145 cells = assay: ATP viability assay; assay type: cell-based; settings: Homo sapiens, DU-145, 72 h, read-out: approximate IC50, cell viability
Summary of the method: as §1

RWPE2-W99 cells = assay: ATP viability assay; assay type: cell-based; settings: Homo sapiens, Keratinocyte, 72 h, read-out: approximate IC50, cell viability
Summary of the method: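 RWPE2-W99 kept in Keratinocyte Serum Free Medium with bovine pituitary extract and human recombinant EGF. About 1,000 cells/well plated in 384-well plates in complete medium. Test compound added next day at increasing concentrations for 72 h. Viability read by ATPlite luminescence, replicate wells averaged, approximate IC50 estimated.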

LAPC-4 cells = assay: ATP viability assay; assay type: cell-based; settings: Homo sapiens, LAPC4, 72 h, read-out: approximate IC50, cell viability
Summary of the method: as §1

22Rv1-Pim1 cells [3] = assay: ATP viability assay; assay type: cell-based, human; settings: 72 hours
22Rv1-T cells [4] = assay: ATP viability assay; assay type: cell-based, human; settings: for cell viability response: 22Rv1-T, time course to 72 hours; for IC50: Homo sapiens, 72 h
Summary of the method: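 Paclitaxel-resistant 22Rv1 subline made by serial passage over about 4 months in rising paclitaxel (0-400ng/ml), then maintained in 5ng/ml paclitaxel. About 1,000 cells/well plated in 1% serum in 384-well plates. Next day, taxanes or test compound added alone, or combined with paclitaxel, for up to 72 h. ATPlite luminescence read, replicate wells averaged.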

C4-2B cells [5] = assay: Cell cycle analysis by flow cytometry; assay type: cell-based, human; settings: 24 hours, untreated 72%
22Rv1 cells [6] = assay: Cell cycle analysis by flow cytometry; assay type: cell-based, human; settings: 24 hours, untreated 60%
[7] = tested on: phospho-p21^Thr145 in 22Rv1 cells; assay: Western blot of phospho-p21 Thr145; assay type: cell-based, human
[8] = tested on: phospho-p21^Thr145 in C4-2B cells; assay: Western blot of phospho-p21 Thr145; assay type: cell-based, human; settings: 5 hour treatment
Summary of the method: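 C4-2B cells, kept in RPMI 1640 with 10% FBS, treated 5 h with increasing concentrations of test compound. Western blot probed for phospho-p21 Thr145 and total p21, with β-actin as loading control.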

[9] = tested on: p-p21^Thr145 in 22Rv1-Pim1 cells; assay: Western blot of phospho-p21 Thr145; assay type: cell-based, human; settings: 22Rv1-Pim1, 1μM, 2 hours
[10] = tested on: phosphorylated Bad^Ser112 in 22Rv1-T cells; assay: Western blot of phospho-Bad Ser112; assay type: cell-based, human; settings: 5 hours
Summary of the method: (§2)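 Cells (22Rv1, C4-2B or the paclitaxel-resistant 22Rv1 subline) treated with increasing doses of test compound for 5 h. Lysates immunoblotted for phospho-Bad Ser112 and total Bad, with β-actin as loading control.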

22Rv1-Pim1 cells [11] = assay: Caspase-3 fluorometric protease assay; assay type: cell-based; settings: Homo sapiens, 22Rv1, read-out: fold induction of apoptosis (caspase-3) in 22Rv1-Pim1 compared to 22Rv1
22Rv1-T cells [12] = assay: Caspase-3 fluorometric protease assay; assay type: cell-based, human
[13] = tested on: MDR1 activity in 22Rv1-T cells; assay: Multidrug resistance assay; assay type: cell-based, human; settings: 15 minutes; for fluorescent calcein retention (MDR1 efflux activity): single agent
[14] = tested on: phosphorylated Bad^Ser112 in C4-2B cells; assay: Western blot of phospho-Bad Ser112; assay type: cell-based, human; settings: increasing doses, 5 hours
Summary of the method: as §2

[15] = tested on: phosphorylated Bad^Ser112 in 22Rv1 cells; assay: Western blot of phospho-Bad Ser112; assay type: cell-based, human; settings: 22Rv1, increasing doses, 5 hours
Summary of the method: as §2

C4-2B cells [16] = assay: Caspase-3 fluorometric protease assay; assay type: cell-based, human; settings: increasing concentrations, 24 hours
Summary of the method: (§3)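 Cells held overnight in 1% serum, then exposed to increasing concentrations of test compound for 24 h. Apoptosis measured as caspase-3 activity with a fluorometric protease assay kit. Activity expressed relative to untreated samples.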

22Rv1 cells [17] = assay: Caspase-3 fluorometric protease assay; assay type: cell-based, human; settings: 22Rv1, increasing concentrations, 24 hours
Summary of the method: as §3

[18] = tested on: MDR1 mRNA in 22Rv1-T cells; assay: Quantitative real-time RT-PCR of MDR1; assay type: cell-based, human; settings: 22Rv1-T (Supplementary Fig. 3b)
[19] = 22Rv1, 48 h, read-out: cell viability
[20] = read-out: IC50, cell viability (taxanes)

SMILES: CN1CCC(CNc2ccc3ncc(-c4cccc(OC(F)(F)F)c4)n3n2)CC1 [SGI-1776]
viability at 2.5 µM (22Rv1 cells [1]; [19]): 63%
IC50 (PC3 cells): ~3 µM
IC50 (C4-2B cells [2]): ~4 µM
IC50 (LNCaP cells): ~5 µM
IC50 (DU145 cells): ~8 µM
IC50 (RWPE2-W99 cells): ~9 µM
IC50 (LAPC-4 cells): > 10 µM
reduction in IC50 in 22Rv1-Pim1 compared to 22Rv1, cell viability (22Rv1-Pim1 cells [3]): ~3 fold
cell viability response (22Rv1-T cells [4]; 2.5μM SGI-1776 alone): minimal response
IC50 (22Rv1-T cells [4]; read-out: approximate IC50, cell viability): ~5 µM
percentage of cells in the G1 phase (C4-2B cells [5]; 2.5μM): 81% ± 1.24
percentage of cells in the G1 phase (C4-2B cells [5]; 7.5μM): 95% ± 0.16
percentage of cells in the G1 phase (22Rv1 cells [6]; 22Rv1, 2.5μM): 70% ± 2.00
percentage of cells in the G1 phase (22Rv1 cells [6]; 22Rv1, 7.5μM): 81% ± 1.17
effect on p-p21^Thr145 abundance ([7]; 22Rv1, 1μM, 2 hours): minimal, if any, effect
concentration of maximal inhibition of phospho-p21^Thr145 ([7]; 22Rv1, 5 hour treatment): 5 µM
concentration at which significant decrease in p-p21^Thr145 was first observed ([7]; parental 22Rv1 (Fig. 3a)): 2.5 to 5 µM
concentration of maximal inhibition of phospho-p21^Thr145 [8]: 7.5 µM
effect on p-p21^Thr145 abundance [9]: dramatic inhibition
concentration of maximal inhibition of phosphorylated Bad^Ser112 [10]: 5 to 7.5 µM
fold induction at 2.5 µM (22Rv1-Pim1 cells [11]): 1.6
increase of caspase-3 activity compared to untreated cells (22Rv1-T cells [12]; 2.5μM SGI-1776, 24 hours): 1.42 fold
caspase-3 activity relative to untreated (100%) (22Rv1-T cells [12]; 2.5μM SGI-1776, 24 hours, ± 3): 142%
increase of caspase-3 activity compared to untreated cells (22Rv1-T cells [12]; 2.5μM SGI-1776 combined with 50nM paclitaxel, 24 hours): 2.7 fold
caspase-3 activity relative to untreated (100%) (22Rv1-T cells [12]; 2.5μM SGI-1776 combined with 50nM paclitaxel, 24 hours, ± 8, p<0.0001): 269%
fluorescent calcein accumulation, combination ([13]; paclitaxel combined with SGI-1776): did not further enhance
fluorescent calcein retention (MDR1 efflux activity) [13]: dose-dependent increase
phosphorylated Bad^Ser112 protein levels [14]: dose-dependent decrease
phosphorylated Bad^Ser112 protein levels [15]: dose-dependent decrease
caspase-3 activity levels (C4-2B cells [16]): dose-dependent increase
caspase-3 activity levels (22Rv1 cells [17]): dose-dependent increase
MDR1 mRNA expression levels [18]: did not alter

IC50 (22Rv1 cells [1]): ~0.0025 µM
IC50 (22Rv1-T cells [4]; [20]): > 0.1 µM
SMILES: CC(=O)O[C@@]12CO[C@@H]1C[C@H](O)[C@@]1(C)C(=O)[C@H](O)C3=C(C)[C@@H](OC(=O)[C@H](O)[C@@H](NC(=O)OC(C)(C)C)c4ccccc4)C[C@@](O)([C@@H](OC(=O)c4ccccc4)[C@H]21)C3(C)C [docetaxel]

IC50 (22Rv1 cells [1]): ~0.0045 µM
IC50 (22Rv1-T cells [4]; [20]): > 0.1 µM
SMILES: CC(=O)O[C@H]1C(=O)[C@@]2(C)[C@H]([C@H](OC(=O)c3ccccc3)[C@]3(O)C[C@H](OC(=O)[C@H](O)[C@@H](NC(=O)c4ccccc4)c4ccccc4)C(C)=C1C3(C)C)[C@]1(OC(C)=O)CO[C@@H]1C[C@@H]2O [paclitaxel]
viability at 0.0025 µM (22Rv1 cells [1]; [19]): 62.6%
cell viability response (22Rv1-T cells [4]; 50nM paclitaxel alone): does not respond
change in caspase-3 levels (22Rv1-T cells [12]; increasing doses of paclitaxel alone, 24 hours): lack of change
fluorescent calcein retention (MDR1 efflux activity) [13]: no different from the untreated cells
